# This is a sample that favours compounds with a hit; in the whole collection about 1.1% have one here.
# NR2E3 ag-1: agonists of human nuclear receptor NR2E3; Q9Y5X4; GST-NR2E3/biotin-RetCOR TR-FRET, 1536-well; inhibition of corepressor binding, % at 4.78 µM; actives 0.12% (n = 320,000);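 active = percent inhibition above the cutoff of mean plus 3 SD of all tested compounds, set per screening campaign, cut at about 20% in these data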;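 also: 0% = DMSO wells and 100% = biotin wells as full block of FRET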
#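 Material: NR2E3–RetCOR corepressor complex | Quantity: 1.35 nM GST-tagged NR2E3 final | Schedule: 5 h at 4 °C | Replication: Singlicate compound wells | Reagent: RetCOR corepressor, biotinylated, 7 nM | Controls: Biotin wells as high control, 0.6% DMSO wells as low control | Signal: TR-FRET, Eu(K)-anti-GST donor, streptavidin-D2 acceptor, ex 340, em 617/671 nm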
# Vif inh: blocks HIV Vif function | actives 0.35% (n = 340,000) | inhibition, % at 7.49 µM | HEK293T cells, Vif self-association by quenched fluorescence, imaging, 24 h; in the data active = inhibition above about 50%, passing the limit was not always enough
# NR2E3 ag-2: human photoreceptor-specific nuclear receptor agonism; Q9Y5X4; CHO-S Gal4-NCOR/VP16-NR2E3 two-hybrid, luciferase; inhibition of corepressor binding, % at 3.98 µM; actives 0.35% (n = 360,000);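 active = inhibition above the mean of all tested compounds plus 3 SD, cut at about 70% in these data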;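 also: 0% = DMSO with NR2E3 transfected cells and 100% = cells lacking NR2E3 construct; higher means lower luciferase signal from less NR2E3 corepressor binding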
# DAGLB inh: diacylglycerol lipase beta (human) inhibition; HEK293T DAGLB membrane lysate, EnzChek fluorogenic substrate; Q8NCG7; AID 504411; inhibition, % at 5.17 µM; actives 0.059% (n = 340,000); in the data active = inhibition above about 34%;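 also: 0% = enzyme with vehicle and 100% = wells lacking enzyme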
# MT1-MMP act inh: blocks activation of human MT1-MMP; AID 651647; GFP/RFP ratio change, % at 20 µM; P50281; actives 0.061% (n = 360,000); HT1080 RFP-PRO-GFP cells, GFP/RFP ratio fluorescence, overnight; percent of plate control window, DMSO zero;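 active = GFP/RFP ratio change of at least 30% with cell ATP level not reduced by more than half and red fluorescence within 50% of control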
#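 Test system: HT1080 RFP-PRO-GFP cells; Benchmarks: DMSO and RFP-L50D-GFP cell wells; Timing: cells overnight before dosing, compound overnight, 37 °C, 5% CO2; Compound: one 20 µM compound dose with 1% DMSO; Read-out: GFP/RFP fluorescence ratio.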
# core dimer inh: HCV core protein dimerization inhibition; actives 0.33% (n = 300,000); TR-FRET GST/Flag-core106 dimerization, 1536-well; inhibition, % at 5 µM;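 active = inhibition above the mean of all tested compounds plus 3 SD, set per screening campaign, cut at about 45% in these data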
#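 Material: Tagged HCV core106 pair (GST and Flag) | Amount: GST-core106 13.5 nM, Flag-core106 17 nM | Medium: KF-containing HEPES buffer, pH 7.45, DTT, CHAPS, BSA | Reagent: Eu donor and XL665 acceptor anti-tag antibodies | Schedule: 4 h at 22.5 °C | Technique: Time-resolved FRET, ex 340 nm, em 617 and 671 nm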
# NR2E3 ag confirm: confirmation of human NR2E3 nuclear receptor agonists; activation (reported as inhibition), % at 3.98 µM; cell-free NR2E3 corepressor release, TR-FRET, 5 h; AID 2379; actives 39% (n = 360); shares compounds with NR2E3 ag-1; in the data active = activation above about 20%
# PPARg-NCOR2 ctr: PPARg-NCOR2 interaction agonism, NR2E3 counter-screen; shares compounds with NR2E3 ag-1; TR-FRET PPARg-NCOR2 coregulator interaction, biochemical; inhibition, % at 3.98 µM; actives 45% (n = 360); in the data active = inhibition above about 20%;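 also: 0% = DMSO vehicle and 100% = wells without protein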
# Target sequence (P37231 whole entry, looked up): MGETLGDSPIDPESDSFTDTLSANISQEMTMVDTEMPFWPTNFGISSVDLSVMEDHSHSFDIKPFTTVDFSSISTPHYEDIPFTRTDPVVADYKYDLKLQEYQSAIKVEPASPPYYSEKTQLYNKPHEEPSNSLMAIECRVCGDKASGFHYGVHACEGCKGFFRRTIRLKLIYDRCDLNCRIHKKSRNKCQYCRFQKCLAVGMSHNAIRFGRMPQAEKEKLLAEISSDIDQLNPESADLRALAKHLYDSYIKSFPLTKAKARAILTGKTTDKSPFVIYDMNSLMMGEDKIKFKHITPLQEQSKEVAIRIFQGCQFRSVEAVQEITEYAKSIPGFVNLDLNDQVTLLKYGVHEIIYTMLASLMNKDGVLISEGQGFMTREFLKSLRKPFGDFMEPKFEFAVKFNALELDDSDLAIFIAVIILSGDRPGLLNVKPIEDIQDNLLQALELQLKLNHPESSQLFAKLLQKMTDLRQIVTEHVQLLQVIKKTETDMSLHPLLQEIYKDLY
# Target sequence (Q9Y618 whole entry, looked up): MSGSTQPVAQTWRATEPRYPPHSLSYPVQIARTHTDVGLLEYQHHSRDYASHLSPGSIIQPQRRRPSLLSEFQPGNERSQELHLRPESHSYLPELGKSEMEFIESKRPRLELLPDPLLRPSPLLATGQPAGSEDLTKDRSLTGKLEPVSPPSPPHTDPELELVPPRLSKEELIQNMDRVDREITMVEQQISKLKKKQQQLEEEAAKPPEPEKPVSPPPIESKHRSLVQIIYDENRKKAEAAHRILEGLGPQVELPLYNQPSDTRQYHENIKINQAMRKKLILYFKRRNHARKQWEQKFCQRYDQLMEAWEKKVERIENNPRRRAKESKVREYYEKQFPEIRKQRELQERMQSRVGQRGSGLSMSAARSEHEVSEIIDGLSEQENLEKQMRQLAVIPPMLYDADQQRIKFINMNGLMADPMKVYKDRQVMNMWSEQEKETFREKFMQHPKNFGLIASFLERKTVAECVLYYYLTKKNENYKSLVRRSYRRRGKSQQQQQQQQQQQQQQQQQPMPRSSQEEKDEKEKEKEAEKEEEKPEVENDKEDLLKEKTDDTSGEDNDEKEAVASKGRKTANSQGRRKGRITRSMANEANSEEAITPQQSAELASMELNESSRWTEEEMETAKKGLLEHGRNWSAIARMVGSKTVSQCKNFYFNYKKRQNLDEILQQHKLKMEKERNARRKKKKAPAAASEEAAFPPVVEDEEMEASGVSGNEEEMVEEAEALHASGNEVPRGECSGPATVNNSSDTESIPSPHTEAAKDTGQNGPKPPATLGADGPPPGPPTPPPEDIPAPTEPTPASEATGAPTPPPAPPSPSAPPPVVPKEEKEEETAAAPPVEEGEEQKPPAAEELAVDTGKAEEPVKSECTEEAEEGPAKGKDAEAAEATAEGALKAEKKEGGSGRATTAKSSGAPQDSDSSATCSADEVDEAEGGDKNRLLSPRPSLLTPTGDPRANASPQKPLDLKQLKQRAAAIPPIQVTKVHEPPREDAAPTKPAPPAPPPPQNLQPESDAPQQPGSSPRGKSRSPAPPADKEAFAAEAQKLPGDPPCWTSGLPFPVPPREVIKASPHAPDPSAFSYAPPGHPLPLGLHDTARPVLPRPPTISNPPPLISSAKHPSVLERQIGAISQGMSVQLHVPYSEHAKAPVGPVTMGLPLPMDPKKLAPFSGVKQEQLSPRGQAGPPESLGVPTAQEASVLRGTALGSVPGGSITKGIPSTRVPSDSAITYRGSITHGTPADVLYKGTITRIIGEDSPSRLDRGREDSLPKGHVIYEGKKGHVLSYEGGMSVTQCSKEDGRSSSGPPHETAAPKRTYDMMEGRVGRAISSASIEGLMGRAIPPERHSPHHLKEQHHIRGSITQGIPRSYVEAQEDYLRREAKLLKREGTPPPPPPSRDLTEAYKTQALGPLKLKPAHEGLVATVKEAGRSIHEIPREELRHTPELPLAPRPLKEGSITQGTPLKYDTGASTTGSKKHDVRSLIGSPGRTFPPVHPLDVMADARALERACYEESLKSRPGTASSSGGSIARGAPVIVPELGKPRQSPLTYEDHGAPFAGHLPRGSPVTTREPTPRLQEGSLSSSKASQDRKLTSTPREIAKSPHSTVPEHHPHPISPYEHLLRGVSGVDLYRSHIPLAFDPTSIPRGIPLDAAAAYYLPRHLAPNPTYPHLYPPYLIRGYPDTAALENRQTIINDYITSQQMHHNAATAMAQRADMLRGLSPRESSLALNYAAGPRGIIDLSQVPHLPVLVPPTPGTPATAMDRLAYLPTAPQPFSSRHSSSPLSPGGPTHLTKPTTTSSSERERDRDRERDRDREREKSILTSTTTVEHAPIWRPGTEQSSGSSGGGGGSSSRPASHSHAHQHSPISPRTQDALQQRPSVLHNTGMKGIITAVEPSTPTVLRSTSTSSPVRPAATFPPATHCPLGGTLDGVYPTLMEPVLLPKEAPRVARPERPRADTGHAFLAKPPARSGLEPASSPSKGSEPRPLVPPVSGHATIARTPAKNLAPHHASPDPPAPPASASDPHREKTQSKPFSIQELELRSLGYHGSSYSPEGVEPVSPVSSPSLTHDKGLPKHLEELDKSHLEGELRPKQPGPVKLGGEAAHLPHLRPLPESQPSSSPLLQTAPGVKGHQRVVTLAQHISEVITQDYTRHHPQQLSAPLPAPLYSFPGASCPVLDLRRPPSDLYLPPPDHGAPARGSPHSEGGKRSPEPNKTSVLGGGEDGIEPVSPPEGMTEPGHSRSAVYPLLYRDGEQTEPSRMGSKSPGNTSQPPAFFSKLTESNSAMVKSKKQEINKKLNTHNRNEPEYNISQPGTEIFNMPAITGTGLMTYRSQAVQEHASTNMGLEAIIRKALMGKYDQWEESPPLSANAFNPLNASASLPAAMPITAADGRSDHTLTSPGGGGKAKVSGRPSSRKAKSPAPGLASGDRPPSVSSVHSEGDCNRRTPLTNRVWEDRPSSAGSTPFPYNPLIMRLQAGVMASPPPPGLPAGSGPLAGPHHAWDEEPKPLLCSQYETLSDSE
# The depositor's hits bear a star; ? = inconclusive; / = no result given.
SMILES,NR2E3 ag-1,Vif inh,NR2E3 ag-2,DAGLB inh,MT1-MMP act inh,core dimer inh,NR2E3 ag confirm,PPARg-NCOR2 ctr
CN(C(=O)c1ccc(NC(=O)Cc2ccc(NC(=O)C3CCN(C(=O)C4CCCC4)CC3)cc2)cc1)C1CC1,25*,-2,16,-2,-2,/,15,-5
Cc1c2cc(O)c(=O)cc-2oc2cc(O)c(O)cc12,40*,9,-15,2,-194,-14,20*,-14
COc1ccc(C(=O)NNC(=O)C(Cc2ccc(O)cc2)NC(=O)c2ccccc2NC(=O)c2ccc(OC)cc2)cc1 (stereo unspecified),40*,0,13,0,-3,2,22*,-5
Cc1ccc(C(=O)C2=C(O)C(=O)N(Cc3cccnc3)C2c2ccc(OC(C)C)cc2)o1 (stereo unspecified),22*,-14,13,0,4,-1,6,13
CSc1ccc(CN2CCC2(C)C(=O)NCc2ccc3c(c2)OCO3)cc1 (stereo unspecified),/,0,-17,/,1,/,/,/
Cn1cc(Cl)c(-c2n[nH]c(=S)n2-c2ccccc2)n1,27*,2,-14,-2,2,-3,15,13
Cc1ccc(C(=O)C2=C(O)C(=O)N(CCCn3ccnc3)C2c2ccc(OC(C)C)cc2)o1 (stereo unspecified),28*,14,-8,-1,-3,-9,5,3
Cc1cc(Br)c2nc3c(c(C(=O)O)c2c1)CCCCC3,48*,3,19,0,-5,72*,60*,60*
CCN(CC)S(=O)(=O)c1cc(C(=O)OCC(=O)Nc2cccc(S(=O)(=O)N(C)C)c2)ccc1F,22*,-1,1,-2,1,6,-6,-6
COc1cc2c(c(OC)c1OC)-c1ccc(OC)c(=O)cc1C(NC(C)=O)CC2 (stereo unspecified),1,-6,39,-1,11,-2,/,/
COc1cccc2cc(C(=O)C3=C(O)C(=O)N(c4cc(C)on4)C3c3cccs3)oc12 (stereo unspecified),33*,-3,-10,-2,-30,-9,36*,42*
CCOC(=O)Cc1c(-c2cccc(Br)c2)nc2c3ccccc3ccn12,/,/,-15,/,-4,/,/,/
CSc1nnc(CCNS(=O)(=O)c2ccccc2Br)n1C,2,-1,6,-3,0,0,/,/
Cc1ccc(C)c(NC(=O)C[n+]2ccccc2)c1,0,0,4,0,-3,-1,/,/
Cc1cccc(C)c1NC(=O)C(c1cc2ccccc2o1)N1CCN(C)CC1 (stereo unspecified),/,/,/,/,-1,/,/,/
CCCOc1cccc(C2C(C(=O)c3cc4ccccc4o3)=C(O)C(=O)N2c2cc(C)on2)c1 (stereo unspecified),24*,-1,-9,8,5,-15,34*,36*
Cc1ccc(C(=O)C2=C(O)C(=O)N(Cc3ccco3)C2c2cccc(Cl)c2)o1 (stereo unspecified),31*,-5,3,8,1,30,18,12
COC(=O)c1ccc(C2C(C(=O)c3cc4ccccc4o3)=C(O)C(=O)N2c2cc(C)on2)cc1 (stereo unspecified),23*,-20,-9,-4,-3,33,32*,27*
Cc1nc2ccccc2n1Cc1ccccc1,2,-23,11,0,1,-4,/,/
CN(CC1COc2ccccc2O1)C(=O)CSc1ncccn1 (stereo unspecified),/,6,-48,-3,0,/,/,/
c1ccc(-n2ncc3c2ncn2nc(-c4ccco4)nc32)cc1,48*,1,-96,-3,-6,52*,18,59*
O=C(O)CCCC[C@@H]1SC[C@@H]2NC(=O)N[C@@H]21,93*,33,7,2,6,-4,94*,94*
COc1ccc(C2C(C(=O)c3ccco3)=C(O)C(=O)N2Cc2cccnc2)cc1OC (stereo unspecified),4,27,-18,2,1,-4,/,/
Cc1ccc(NC(=O)COc2ccccc2C(N)=O)cc1S(=O)(=O)N1CCCCCC1,5,-8,38,0,5,/,/,/
Cn1cc(Cl)c(-c2n[nH]c(=S)n2-c2ccc(F)cc2)n1,20*,0,-20,-5,3,0,10,13
SMILES,NR2E3 ag-1,Vif inh,NR2E3 ag-2,DAGLB inh,MT1-MMP act inh,core dimer inh,NR2E3 ag confirm,PPARg-NCOR2 ctr
COc1ccc(-c2c(C)sc(NC(=O)c3ccnn3C)c2C#N)cc1,30*,-18,-8,-1,-9,71*,9,21*
CC1CCCCC1NC(=O)COC(=O)c1ccc2c(c1)OCCO2 (stereo unspecified),7,?,-25,-1,-4,/,/,/
O=S(=O)(Nc1ccc(-c2csc(-c3ccccc3)n2)cc1)c1ccc(F)cc1,1,3,-6,-5,5,2,/,/
C=CCc1c(C)nc(SC)nc1Nc1ccc(C)cc1,25*,-12,12,-10,-3,-2,-4,-6
COc1cc(/C=C2/C(=O)N(c3ccc([N+](=O)[O-])cc3)N=C2N2CCOCC2)ccc1O,29*,-1,1,-1,5,-8,-5,48*
CN1CCN(NC(=O)c2cc(-c3ccc(Cl)s3)nc3ccccc23)CC1,1,25,-4,0,0,-7,/,/
Cc1cc(N2C(=O)C(O)=C(C(=O)c3cccs3)C2c2ccccc2)no1 (stereo unspecified),6,-1,21,2,0,-2,/,/
O=C(C1=C(O)C(=O)N(Cc2ccco2)C1c1cccnc1)c1cc2ccccc2o1 (stereo unspecified),38*,-7,-19,1,-2,12,43*,42*
Cc1ccc(CNC(=O)c2cc3c(s2)CN(Cc2ccccc2)C3)cc1,21*,-8,1,-4,2,6,-6,-3
CCC(C)n1c(NC(=O)c2ccccc2)c(C#N)c2nc3ccccc3nc21 (stereo unspecified),1,15,-16,-1,-69,37,/,/
COCCN(C(=O)C1=COCCO1)c1c(N)n(CC(C)C)c(=O)[nH]c1=O,1,?,-8,1,0,/,/,/
CC(=O)c1sccc1NC(=O)c1ccccc1C(=O)O,34*,2,-30,-1,2,27,23*,18
O=C(C1=C(O)C(=O)N(CCN2CCOCC2)C1c1cccs1)c1cc2ccccc2o1 (stereo unspecified),30*,-1,-33,3,5,9,31*,34*
COc1ccc(NC(=O)CN(C)C(=O)c2cc3c(s2)CCCCC3)cc1,-1,-2,-9,-2,1,8,/,/
Cc1nnc(N/N=C/c2ccc(-c3ccc(Br)cc3)o2)n1N,-4,9,-22,0,4,-9,/,/
